Reference: article PMC4298701 (Diabetes, 2007)

Assays:
[1] = biological target: T1, sphingomyelinase (Homo sapiens, UniProt P17405); experiment: Sphingomyelinase inhibition; assay type: biochemical; details: at a concentration <1 μmol/l
T1 sequence (P17405 47-631): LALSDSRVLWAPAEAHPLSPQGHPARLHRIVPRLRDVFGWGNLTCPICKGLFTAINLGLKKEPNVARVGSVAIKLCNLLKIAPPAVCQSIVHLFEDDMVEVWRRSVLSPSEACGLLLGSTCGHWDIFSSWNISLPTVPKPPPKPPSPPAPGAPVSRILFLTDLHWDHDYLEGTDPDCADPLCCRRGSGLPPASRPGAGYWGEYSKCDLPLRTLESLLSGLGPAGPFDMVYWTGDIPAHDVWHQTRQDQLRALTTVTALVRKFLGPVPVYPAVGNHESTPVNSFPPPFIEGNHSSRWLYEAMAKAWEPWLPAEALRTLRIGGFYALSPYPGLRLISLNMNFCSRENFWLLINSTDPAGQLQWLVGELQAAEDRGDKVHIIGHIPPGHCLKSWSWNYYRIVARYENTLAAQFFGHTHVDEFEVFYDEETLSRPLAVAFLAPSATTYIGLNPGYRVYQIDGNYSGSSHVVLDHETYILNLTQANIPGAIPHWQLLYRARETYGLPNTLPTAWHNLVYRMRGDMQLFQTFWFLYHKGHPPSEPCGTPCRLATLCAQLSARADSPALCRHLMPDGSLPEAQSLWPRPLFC

[2] = biological target: acid α-glucosidase (Homo sapiens, UniProt P10253); experiment: Acid α-glucosidase inhibition; assay type: biochemical; details: at a concentration <1 μmol/l
[3] = test system: endoplasmic reticulum–trimming α-glucosidases; experiment: ER-trimming α-glucosidases inhibition; assay type: biochemical; details: at a concentration <1 μmol/l
[4] = biological target: debranching enzyme (α-1, 6-glucosidase) (Homo sapiens, UniProt P35573); experiment: Debranching enzyme, erythrocyte preparation; assay type: biochemical; details: at a concentration <1 μmol/l; data not shown
Sequence of debranching enzyme (α-1, 6-glucosidase) (P35573 whole entry): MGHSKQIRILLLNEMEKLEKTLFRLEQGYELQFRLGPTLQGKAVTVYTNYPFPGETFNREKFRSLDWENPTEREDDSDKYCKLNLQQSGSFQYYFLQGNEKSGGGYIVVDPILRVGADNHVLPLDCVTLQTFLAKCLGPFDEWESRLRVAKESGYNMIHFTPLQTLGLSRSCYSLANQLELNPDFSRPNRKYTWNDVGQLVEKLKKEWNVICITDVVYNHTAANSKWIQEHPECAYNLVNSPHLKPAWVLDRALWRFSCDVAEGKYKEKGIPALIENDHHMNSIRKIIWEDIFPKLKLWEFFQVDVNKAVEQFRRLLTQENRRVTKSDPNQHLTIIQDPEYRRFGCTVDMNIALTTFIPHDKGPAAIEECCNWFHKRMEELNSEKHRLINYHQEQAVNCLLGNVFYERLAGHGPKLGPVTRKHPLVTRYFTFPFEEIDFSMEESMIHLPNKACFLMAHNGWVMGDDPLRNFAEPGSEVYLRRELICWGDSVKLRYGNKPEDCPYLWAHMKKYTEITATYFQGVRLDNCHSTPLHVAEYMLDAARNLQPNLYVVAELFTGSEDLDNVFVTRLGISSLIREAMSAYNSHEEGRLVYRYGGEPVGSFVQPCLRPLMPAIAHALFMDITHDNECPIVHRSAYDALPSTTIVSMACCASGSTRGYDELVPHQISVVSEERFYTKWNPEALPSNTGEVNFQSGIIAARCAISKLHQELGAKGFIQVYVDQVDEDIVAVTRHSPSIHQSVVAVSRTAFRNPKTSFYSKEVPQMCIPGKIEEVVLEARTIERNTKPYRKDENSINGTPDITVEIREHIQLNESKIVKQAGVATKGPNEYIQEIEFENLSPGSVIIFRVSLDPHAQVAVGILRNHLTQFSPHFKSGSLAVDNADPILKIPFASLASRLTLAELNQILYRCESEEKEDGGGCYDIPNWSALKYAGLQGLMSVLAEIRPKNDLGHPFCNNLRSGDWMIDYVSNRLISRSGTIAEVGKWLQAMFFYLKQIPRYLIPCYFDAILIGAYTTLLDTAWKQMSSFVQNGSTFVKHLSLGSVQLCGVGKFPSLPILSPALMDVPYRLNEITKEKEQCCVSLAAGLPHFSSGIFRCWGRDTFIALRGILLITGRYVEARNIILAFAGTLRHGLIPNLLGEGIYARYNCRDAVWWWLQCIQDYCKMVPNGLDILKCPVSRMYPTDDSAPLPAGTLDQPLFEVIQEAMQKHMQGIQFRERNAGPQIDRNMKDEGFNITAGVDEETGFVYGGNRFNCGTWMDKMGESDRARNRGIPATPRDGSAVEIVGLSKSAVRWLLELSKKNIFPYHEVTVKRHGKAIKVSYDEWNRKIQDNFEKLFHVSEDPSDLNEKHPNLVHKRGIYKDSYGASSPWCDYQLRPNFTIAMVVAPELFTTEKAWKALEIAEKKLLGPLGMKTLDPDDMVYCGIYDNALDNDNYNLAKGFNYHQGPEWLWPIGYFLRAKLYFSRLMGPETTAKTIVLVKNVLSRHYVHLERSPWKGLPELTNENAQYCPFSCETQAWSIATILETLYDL

[5] = test system: glycogen synthase; experiment: Glycogen synthase inhibition; assay type: biochemical; details: at a concentration <1 μmol/l; data not shown
[6] = biological target: sucrase (Rattus norvegicus, UniProt P23739); experiment: Sucrase, homogenates of freshly isolated rat intestine; assay type: biochemical; details: read-out: IC50 sucrase; rat intestine homogenate
Sequence of sucrase (P23739 1014-1841 limits assumed): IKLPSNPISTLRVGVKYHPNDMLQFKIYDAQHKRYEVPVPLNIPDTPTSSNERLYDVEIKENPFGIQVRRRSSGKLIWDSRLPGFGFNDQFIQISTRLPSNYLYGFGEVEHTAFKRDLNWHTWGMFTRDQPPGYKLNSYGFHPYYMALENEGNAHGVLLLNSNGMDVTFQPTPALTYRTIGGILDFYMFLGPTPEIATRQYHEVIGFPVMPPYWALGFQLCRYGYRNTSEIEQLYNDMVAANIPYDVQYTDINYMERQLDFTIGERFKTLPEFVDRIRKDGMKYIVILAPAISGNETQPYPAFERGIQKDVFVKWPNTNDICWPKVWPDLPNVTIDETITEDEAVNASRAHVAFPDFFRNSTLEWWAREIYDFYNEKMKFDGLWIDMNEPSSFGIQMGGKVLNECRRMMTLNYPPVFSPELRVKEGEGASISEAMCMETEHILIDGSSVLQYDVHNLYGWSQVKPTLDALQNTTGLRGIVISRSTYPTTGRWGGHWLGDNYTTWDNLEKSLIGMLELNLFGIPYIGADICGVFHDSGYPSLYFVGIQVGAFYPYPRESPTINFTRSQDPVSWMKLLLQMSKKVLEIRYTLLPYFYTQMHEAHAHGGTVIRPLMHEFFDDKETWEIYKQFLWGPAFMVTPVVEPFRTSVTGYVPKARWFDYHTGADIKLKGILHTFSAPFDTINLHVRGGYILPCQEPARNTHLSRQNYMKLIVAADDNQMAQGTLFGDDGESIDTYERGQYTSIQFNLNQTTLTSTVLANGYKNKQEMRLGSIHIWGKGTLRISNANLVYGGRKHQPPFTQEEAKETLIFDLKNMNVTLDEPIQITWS
Sequence of sucrase (P23739 1-1013 partner limits assumed): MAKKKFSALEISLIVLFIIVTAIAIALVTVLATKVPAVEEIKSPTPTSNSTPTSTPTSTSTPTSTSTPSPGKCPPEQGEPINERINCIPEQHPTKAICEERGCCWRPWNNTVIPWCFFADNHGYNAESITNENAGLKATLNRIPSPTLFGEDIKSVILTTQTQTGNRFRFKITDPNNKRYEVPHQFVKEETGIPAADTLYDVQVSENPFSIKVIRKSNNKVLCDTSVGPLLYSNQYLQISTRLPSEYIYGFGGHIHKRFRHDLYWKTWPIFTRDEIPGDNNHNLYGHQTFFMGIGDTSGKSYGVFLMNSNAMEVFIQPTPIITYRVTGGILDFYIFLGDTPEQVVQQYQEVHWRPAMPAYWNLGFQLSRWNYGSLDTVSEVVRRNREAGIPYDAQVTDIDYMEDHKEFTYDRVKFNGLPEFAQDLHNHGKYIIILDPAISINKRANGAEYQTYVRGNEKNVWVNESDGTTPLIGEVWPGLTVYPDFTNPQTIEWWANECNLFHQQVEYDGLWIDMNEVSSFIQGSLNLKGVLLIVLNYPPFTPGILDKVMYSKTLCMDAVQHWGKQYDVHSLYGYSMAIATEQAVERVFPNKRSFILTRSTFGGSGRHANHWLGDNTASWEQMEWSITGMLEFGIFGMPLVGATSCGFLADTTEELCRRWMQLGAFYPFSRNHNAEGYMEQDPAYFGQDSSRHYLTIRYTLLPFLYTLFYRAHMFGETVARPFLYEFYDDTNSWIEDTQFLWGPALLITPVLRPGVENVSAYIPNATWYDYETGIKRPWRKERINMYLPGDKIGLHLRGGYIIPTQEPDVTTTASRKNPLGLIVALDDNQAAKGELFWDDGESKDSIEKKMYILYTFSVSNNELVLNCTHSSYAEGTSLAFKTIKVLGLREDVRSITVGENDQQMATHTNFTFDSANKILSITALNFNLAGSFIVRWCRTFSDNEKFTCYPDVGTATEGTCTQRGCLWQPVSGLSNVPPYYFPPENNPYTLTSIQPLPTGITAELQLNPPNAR

[7] = test system: maltase; experiment: Maltase, homogenates of freshly isolated rat intestine; assay type: biochemical; details: read-out: IC50 maltase; rat intestine homogenate
[8] = test system: 3T3-L1 adipocytes; experiment: Sphingolipid content of 3T3-L1 adipocytes; assay type: cell-based; details: TNF-α 0.6 nmol/l + AMP-DNM 10 μmol/l, 24 h, mean ± SE
[9] = test system: 3T3-L1 adipocytes; experiment: Insulin signaling in TNF-α-treated 3T3-L1 adipocytes; assay type: cell-based; details: 10 μmol/l AMP-DNM, TNF-α 0.6 nmol/l, 24 h
[10] = test system: 3T3-L1 adipocytes; experiment: Cell surface expression of GM3; assay type: cell-based; details: 10 μmol/l AMP-DNM, TNF-α 0.6 nmol/l, 24 h
How it was run: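 Fully differentiated 3T3-L1 adipocytes were serum-deprived in DMEM plus 1% BSA and treated for 24 h with vehicle, test compound (10 μmol/l) and/or TNF-α (0.6 nmol/l). Basal cells (no insulin) were stained with monoclonal anti-GM3 and FITC- or Alexa 488-conjugated secondary antibody, then read by flow cytometry as % viable cells GM3-positive. Means ± SE of four independent experiments.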

[11] = Plasma levels of AMP-DNM in mice; assay type: in vivo
How it was run: (§1)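 Plasma test compound was measured by HPLC followed by mass spectrometry, with blood taken by tail vein, retro-orbital or cardiac puncture. Half-life was determined in mice and rats. For plasma concentration, six-week-old C57Bl/6J mice (n = 4) were dosed at 25 mg·kg−1·day−1 for 14 days and sampled during treatment; mean ± SE.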

[12] = Plasma levels of AMP-DNM in rats; assay type: in vivo
How it was run: as §1

[13] = Plasma levels, accumulation and metabolism after administration to rodents; assay type: in vivo
[14] = In vitro incubation with microsomes; assay type: in vitro ADME; details: 4 h; not shown
[15] = test system: rodents; experiment: Tolerability in rodents; assay type: in vivo; details: up to 100 mg · kg−1 · day−1 for 2 months
[16] = test system: C57Bl/6J mice; experiment: Ceramide and glycosphingolipids in liver and muscle of normal C57Bl/6J mice; assay type: in vivo
[17] = test system: ob/ob mice; experiment: Ceramide and glucosylceramide in liver and muscle of ob/ob mice; assay type: in vivo
[18] = test system: ob/ob mice; experiment: Hyperinsulinemic-euglycemic clamp in ob/ob mice; assay type: in vivo; details: 25 mg · kg body wt−1 · day−1, clamp
[19] = test system: ob/ob mice; experiment: Glucose homeostasis, A1C and liver lipids/glycogen in ob/ob mice; assay type: in vivo
How it was run: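 ob/ob mice (C57Bl/6J background) were fed diet containing test compound at 25 mg·kg−1·day−1, with wild-type mice as reference; A1C was measured after 9 weeks. For oral glucose tolerance, animals were fasted >6 h and gavaged with glucose (1 or 2 g/kg). […] Means ± SE; two-tailed Student's t test.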

[20] = test system: ZDF rats; experiment: Ceramide and glycosphingolipid levels in liver of ZDF rats; assay type: in vivo; details: mean ± SD
[21] = test system: ZDF rats; experiment: A1C in ZDF rats; assay type: in vivo
[22] = test system: C57Bl/6J mice fed a high-fat diet; experiment: Glucose homeostasis in high-fat diet-induced glucose-intolerant C57Bl/6J mice; assay type: in vivo; details: high-fat diet C57Bl/6J mice, 2 weeks, ± SD
How it was run: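 C57Bl/6J mice were made glucose-intolerant by 4 weeks on a high-fat diet (16.4% protein, 25.5% carbohydrate, 58.0% fat). They then received test compound by daily oral gavage at 0, 5 or 25 mg·kg−1·day−1 for 2 weeks, n = 8 per group. Fasted blood glucose was measured; means ± SD.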

[23] = with insulin (100 nmol/l, 5 min)
[24] = oral administration of 25 mg/kg body wt
[25] = C57Bl/6J mice, 25 mg · kg−1 · day−1, 14 days
[26] = normal C57Bl/6J mice, 25 mg AMP-DNM/kg, 2 weeks, mean ± SD
[27] = 25 mg AMP-DNM/kg, 2 weeks, mean ± SD
[28] = ob/ob mice, 25 mg · kg body wt−1 · day−1

Structure (SMILES): OC[C@@H]1[C@@H](O)[C@H](O)[C@@H](O)CN1CCCCCOCC12CC3CC(CC(C3)C1)C2 [AMP-DNM, N-(5′-adamantane-1′-yl-methoxy)-pentyl-1-deoxynojirimycin]
- inhibition of sphingomyelinase activity [1]: no significant inhibition
- inhibition of acid α-glucosidase activity [2]: no significant inhibition
- inhibition of endoplasmic reticulum–trimming α-glucosidases [3]: no significant inhibition
- effect on cytosolic debranching enzyme [4]: unaffected
- effect on glycogen synthase [5]: unaffected
- IC50 [6]: 4.5 µM
- IC50 [7]: 18 µM
- Ceramide [8, 23]: 1,241 ± 99 pmol/well
- GM3 [8, 23]: 1,988 ± 169 pmol/well
- Ceramide ([8]; without insulin): 1,241 ± 88 pmol/well
- GM2 ([8]; without insulin): 267 ± 18 pmol/well
- GM3 ([8]; without insulin): 2,205 ± 138 pmol/well
- TNF-α-impaired insulin receptor autophosphorylation, IRS-1 tyrosine phosphorylation and Ser-473 phosphorylation of Akt [9]: significantly ameliorated
- TNF-α-increased cell surface levels of GM3 gangliosides [10]: blocked
- plasma concentration of AMP-DNM ([11]; C57Bl/6J mice, 25 mg · kg body wt−1 · day−1 for 14 days, mean ± SE): 108 ± 6 nM
- plasma half-life ([11]; mice): ~ 3.1 h
- plasma half-life [12]: ~4.2 h
- accumulation with daily exposure ([13]; daily exposure over 28 days): does not accumulate
- in vivo metabolism (mass spectrometric analysis of urine and plasma) ([13]; in vivo): No significant in vivo metabolism
- maximal plasma concentration [13, 24]: 5 µmol/L
- time of maximal plasma concentration [13, 24]: 30 min
- recovered after in vitro incubation with microsomes [14]: More than 90%
- overt toxicity [15]: did not result in any overt toxicity
- reduction of ganglioside GM3 in liver [16, 25]: 28 ± 6%
- reduction of liver glucosylceramide [16, 25]: 41 ± 5%
- Cer, liver [16, 26]: 10.31 ± 0.96 nmol/mg protein
- Cer, muscle [16, 26]: 1.47 ± 0.22 nmol/mg protein
- GlcCer, liver [16, 26]: 1.24 ± 0.09 nmol/mg protein
- GlcCer, muscle [16, 26]: 0.89 ± 0.22 nmol/mg protein
- Cer, liver [17, 27]: 95.9 ± 11.6 nmol/mg protein
- Cer, muscle [17, 27]: 1.29 ± 0.24 nmol/mg protein
- GlcCer, liver [17, 27]: 2.24 ± 0.14 nmol/mg protein
- GlcCer, muscle [17, 27]: 1.41 ± 0.16 nmol/mg protein
- decrease of glucosylceramide content of muscle ([17]; 25 mg · kg−1 · day−1, two weeks): 45 ± 23%
- decrease in hepatic glucose production (Ra) [18]: ~ 26%
- increase in glucose disposal (Rd) [18]: ~ 29%
- whole-body insulin sensitivity [18]: marked improvement
- triglyceride concentration in liver ([19]; AMP-DNM-fed ob/ob mice): 80 ± 11 nmol/mg liver
- blood glucose concentrations [19, 28]: pronounced reduction
- effect on body weight or food intake [19, 28]: no significant effect
- A1C concentration ([19]; ob/ob mice, 25 mg · kg body wt−1 · day−1 for 9 weeks): 4.82 ± 0.85%
- AUC of blood glucose concentrations, oral glucose tolerance test ([19]; ob/ob mice, 25 mg/kg for 8 days, glucose 1 g/kg body wt, ± SD): 13.21 ± 1.43 arbitrary units per minute
- Liver Ceramide ([20]; 5 mg · kg−1 · day−1, 10 weeks): 416 ± 24 nmol/g wet wt
- Liver GDA1 ([20]; 5 mg · kg−1 · day−1, 10 weeks): 15.5 ± 1.7 nmol/g wet wt
- Liver GM1 ([20]; 5 mg · kg−1 · day−1, 10 weeks): 11.4 ± 2.2 nmol/g wet wt
- Liver GM2 ([20]; 5 mg · kg−1 · day−1, 10 weeks): 5.9 ± 0.9 nmol/g wet wt
- Liver GM3 ([20]; 5 mg · kg−1 · day−1, 10 weeks): 21.3 ± 2.9 nmol/g wet wt
- Liver Glucosylceramide ([20]; 5 mg · kg−1 · day−1, 10 weeks): 53.4 ± 5.7 nmol/g wet wt
- Liver Ceramide ([20]; 25 mg · kg−1 · day−1, 10 weeks): 451 ± 37 nmol/g wet wt
- Liver GDA1 ([20]; 25 mg · kg−1 · day−1, 10 weeks): 7.9 ± 0.9 nmol/g wet wt
- Liver GM1 ([20]; 25 mg · kg−1 · day−1, 10 weeks): 5.6 ± 1.1 nmol/g wet wt
- Liver GM2 ([20]; 25 mg · kg−1 · day−1, 10 weeks): 4.8 ± 0.8 nmol/g wet wt
- Liver GM3 ([20]; 25 mg · kg−1 · day−1, 10 weeks): 17.3 ± 2.7 nmol/g wet wt
- Liver Glucosylceramide ([20]; 25 mg · kg−1 · day−1, 10 weeks): 47.4 ± 5.2 nmol/g wet wt
- A1C ([21]; 25 mg · kg−1 · day−1, 9 weeks): 6.31 ± 0.68%
- A1C ([21]; 60 mg · kg body wt−1 · day−1, 10 weeks, separate experiment): 5.4 ± 0.4%
- fasting blood glucose ([22]; 5 mg · kg−1 · day−1 oral gavage): 9.46 ± 0.26 mmol/L
- fasting blood glucose ([22]; 25 mg · kg−1 · day−1 oral gavage): 7.74 ± 0.40 mmol/L
